From ChEMBL document CHEMBL1145187

What was measured:
[1] = molecular target: T1, Estrogen receptor (Homo sapiens) (UniProt P03372); experiment: Relative binding affinity for human estrogen receptor alpha
T1 sequence (whole entry): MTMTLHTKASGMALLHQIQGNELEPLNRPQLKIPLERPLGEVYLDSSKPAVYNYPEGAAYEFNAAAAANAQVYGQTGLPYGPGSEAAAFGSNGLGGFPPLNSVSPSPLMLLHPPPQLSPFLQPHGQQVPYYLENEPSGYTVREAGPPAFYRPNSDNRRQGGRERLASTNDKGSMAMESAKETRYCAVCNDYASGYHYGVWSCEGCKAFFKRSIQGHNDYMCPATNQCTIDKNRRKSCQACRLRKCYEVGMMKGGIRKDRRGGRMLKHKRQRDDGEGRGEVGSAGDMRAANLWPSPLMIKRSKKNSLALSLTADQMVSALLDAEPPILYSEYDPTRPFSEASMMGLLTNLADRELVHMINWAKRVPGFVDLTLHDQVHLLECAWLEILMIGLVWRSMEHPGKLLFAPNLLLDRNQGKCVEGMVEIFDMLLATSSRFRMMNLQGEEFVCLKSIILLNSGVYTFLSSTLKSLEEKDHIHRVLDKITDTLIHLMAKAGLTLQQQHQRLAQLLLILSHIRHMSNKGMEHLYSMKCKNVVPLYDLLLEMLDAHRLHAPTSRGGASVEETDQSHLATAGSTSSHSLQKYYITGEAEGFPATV

[2] = molecular target: Estrogen receptor beta (Homo sapiens) (UniProt Q92731); experiment: Transcriptional efficacy against human estrogen receptor beta at 10e-6 M; type: functional
Summary of the method: (§1)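 HEC-1 cells were grown in phenol-red MEM with 5% calf serum and 5% fetal calf serum, then plated in phenol-red-free improved MEM with 5% charcoal dextran-treated calf serum. They were lipofectin-transfected for 5 h at 37 °C with ERβ expression vector, 2ERE-pS2-Luc and pCMV β-galactosidase. Ligand was then added for 24 h.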

[3] = molecular target: Estrogen receptor beta (Homo sapiens) (UniProt Q92731); experiment: Transcriptional efficacy against human estrogen receptor beta at 10e-8 M; type: functional; summary of the method: as §1

Estrogen receptor beta (Homo sapiens), sequence (Q92731 whole entry): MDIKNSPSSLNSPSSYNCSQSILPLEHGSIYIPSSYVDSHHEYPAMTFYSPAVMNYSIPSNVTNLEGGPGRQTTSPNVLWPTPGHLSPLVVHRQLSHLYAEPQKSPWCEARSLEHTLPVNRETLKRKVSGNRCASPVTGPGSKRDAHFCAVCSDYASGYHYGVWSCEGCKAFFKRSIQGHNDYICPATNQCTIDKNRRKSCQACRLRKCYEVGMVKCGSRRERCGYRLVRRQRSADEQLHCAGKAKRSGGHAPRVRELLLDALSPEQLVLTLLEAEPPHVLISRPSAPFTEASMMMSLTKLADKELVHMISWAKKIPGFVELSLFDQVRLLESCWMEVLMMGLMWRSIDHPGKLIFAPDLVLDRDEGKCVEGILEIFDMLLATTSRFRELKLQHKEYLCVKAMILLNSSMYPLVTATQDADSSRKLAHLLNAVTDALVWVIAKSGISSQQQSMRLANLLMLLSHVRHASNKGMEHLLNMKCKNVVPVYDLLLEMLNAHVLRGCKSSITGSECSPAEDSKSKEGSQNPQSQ

Structure (SMILES)	Relative binding affinity [1]	Efficacy [2] [%]	Efficacy [3] [%]
Oc1ccc(-n2cc3ccccc3n2)cc1	0.02	–	–
Oc1ccc2nn(-c3ccc(O)c(Cl)c3)c(Cl)c2c1	0.023	–	–
Oc1ccc(-n2cc3cc(O)ccc3n2)cc1	0.049	90	47
CC(C)c1c2cc(O)ccc2nn1-c1ccc(O)cc1	0.14	–	–
Oc1ccc(-n2cc3ccc(O)cc3n2)cc1	0.008	75	1.7
Oc1ccc2nn(-c3ccc(O)c(Cl)c3)cc2c1	0.07	–	–
Oc1ccc(-n2nc3cc(O)ccc3c2Cl)cc1	0.08	–	–
Oc1ccc(-n2nc3ccc(O)cc3c2Br)cc1	0.18	67	66
Oc1ccc(-n2nc3ccccc3c2Cl)cc1	0.03	–	–
Oc1ccc(-n2cc3ccc(O)c(Br)c3n2)cc1	0.02	29	1.4
Oc1ccc2nn(-c3ccccc3)cc2c1	< 0.004	–	–
C=CCc1c2cc(O)ccc2nn1-c1ccc(O)cc1	0.06	–	–
Oc1ccc(-n2nc3ccc(O)cc3c2-c2ccccc2)cc1	0.04	28	11
Oc1ccc(-n2nc3ccc(O)cc3c2Cl)cc1	0.3	89	88
Oc1ccc(-n2nc3ccc(O)cc3c2C(F)(F)F)cc1	3.9	74	78
CCc1c2cc(O)ccc2nn1-c1ccc(O)cc1	0.08	100	63
Oc1ccc(-n2nc3ccc(O)cc3c2I)cc1	0.17	58	85
Cc1c2cc(O)ccc2nn1-c1ccc(O)cc1	0.03	87	57
Oc1ccc2nn(-c3ccccc3)c(Cl)c2c1	0.014	–	–
CCCc1c2cc(O)ccc2nn1-c1ccc(O)cc1	0.04	–	–
N#Cc1c2cc(O)ccc2nn1-c1ccc(O)cc1	1.4	56	82
Oc1ccc(-n2nc3c(Cl)c(O)ccc3c2Cl)cc1	0.07	–	–
